T cruzi inh: T. cruzi replication inhibition. inhibition, % (no concentration beside the values). AID 1885. 1.4% of 300,000 active. T. cruzi beta-gal in NIH3T3, luminescence, 90 h;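 active means mean inhibition across valid replicates above about 55%, limit read from the data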;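 further: signal also drops with host cell toxicity which is not excluded here; 0% = plate median of DMSO wells and 100% = zero luminescence signal; higher percent means less beta-gal luminescence so fewer parasites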
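compound dosing = single 50 nL compound addition per well in DMSO | material = NIH/3T3 host cells with β-galactosidase reporter T. cruzi | input = 5,000 host fibroblasts per well | timing = ≥90 h infection period, 3 h prior cell attachment | read-out basis = percent inhibition of parasite-derived β-gal signal | detection = GalScreen β-gal luminescence, detergent lysis, 60 min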
UBC13 inh: inhibitors of human UBC13 polyubiquitin chain formation | 0.47% of 330,000 active | inhibition, % at 20 µM | P61088 | TR-FRET; in the data active means inhibition above about 45%, passing the limit was not always enough
Target sequence (P61088 whole entry, looked up): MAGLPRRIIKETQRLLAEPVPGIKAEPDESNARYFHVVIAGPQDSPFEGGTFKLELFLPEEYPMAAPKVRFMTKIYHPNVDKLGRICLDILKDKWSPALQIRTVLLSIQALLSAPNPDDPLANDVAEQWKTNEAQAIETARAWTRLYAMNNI
PP1 inh: counter-screen for PP5 inhibitors: inhibitors of human PP1-alpha; purified PP1alpha, OMFP fluorescence; 0.9% of 320,000 active; inhibition, % at 6.7 µM; AID 2235; P62136;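 active means inhibition above the mean inhibition of all tested compounds plus 3 SD, computed separately for each screening campaign, cut at about 15% in these data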
Target sequence (P62136 whole entry, looked up): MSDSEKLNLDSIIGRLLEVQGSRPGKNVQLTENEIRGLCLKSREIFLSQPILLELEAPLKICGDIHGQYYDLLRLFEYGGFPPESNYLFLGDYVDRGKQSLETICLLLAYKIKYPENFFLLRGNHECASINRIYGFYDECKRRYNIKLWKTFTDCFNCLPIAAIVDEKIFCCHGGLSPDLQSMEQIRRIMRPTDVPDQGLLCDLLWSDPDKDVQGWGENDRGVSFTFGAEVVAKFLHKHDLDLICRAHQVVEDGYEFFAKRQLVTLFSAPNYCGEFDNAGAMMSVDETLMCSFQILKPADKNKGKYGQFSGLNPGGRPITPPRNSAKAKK
AI-2 QS mod: modulates the Vibrio harveyi AI-2 quorum sensing system. 0.4% of 300,000 active. AID 2094. Vibrio harveyi JMH597 AI-2 luminescence/OD600 ratio, 9 h; active compounds read low; strain lacks LuxN and CqsS sensors; 0 = neutral-control median. activity change, % at 7.5 µM; in the data active means activity change below about -75%, passing the limit was not always enough;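 further: luminescence divided by OD600 gain over 9 h not by final OD600 alone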
pCIP destab: compounds decreasing mouse p/CIP protein stability. Q05BA5. 0.01% of 290,000 active. decrease of EGFP signal, % at 10 µM. F442A p/CIP-EGFP cells, EGFP fluorescence, 16 h;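 active means EGFP signal decrease of at least 30% at 10 µM or well 3 SD below plate mean, unless failing retest; inactive means the rest, including hits failing retest or dose response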
The depositor's hits bear a star; ? = inconclusive; nt = no result given. Rows were chosen to be rich in hits. Some 2.8% of all compounds tested hit in one or more screens of this group.

SMILES	T cruzi inh	UBC13 inh	PP1 inh	AI-2 QS mod	pCIP destab
COC(=O)/C(=C1/Oc2ccc(C(C)(C)C)cc2S1)C(F)(F)F	-34	-1	-10	-3	-2
Nc1nc(COC(=O)C2CC(=O)N(CCc3ccccc3)C2)nc(Nc2ccccc2)n1 (stereo unspecified)	nt	2	1	nt	nt
O=C(Nc1ccc(Nc2ccccc2)cc1)c1ccc(Br)o1	13	-16	0	-92*	-3
Oc1ccc(N2CCN(c3ncnc4sc(-c5ccccc5)cc34)CC2)cc1	58*	nt	nt	8	-12
Clc1ccc(-c2c[n+](Cc3cccc(Cl)c3)c3n2CCC3)cc1	60*	8	-1	13	-22
COc1ccc(C(=O)NNC(=S)NC(=O)c2ccc(Cl)cc2)cc1	12	-20	-2	-72	nt
COc1ccc([N+](=O)[O-])cc1NC(=O)CCS(=O)(=O)c1ccc(Br)cc1	4	-4	17*	8	-9
O=C(CNC1CCCCC1)Nc1ccc([N+](=O)[O-])cc1C(=O)Nc1ccccc1F	4	14	-8	13	8
CC(C)(C)c1ccc(OCCOc2ccc(C(C)(C)C)cc2NC=O)c(NC=O)c1	59*	-4	8	36	-4
Cc1ccc(C(=O)NC(=S)Nc2ccc(Oc3ccc(Cl)cc3)cc2)cc1	65*	1	-2	12	-2
COc1ccc(S(=O)(=O)N2CCC(CN3C(=O)c4cccc5cccc(c45)C3=O)CC2)cc1	38	36	1	12	5
CNC(=S)N1N=C(c2ccc(Br)cc2)CC1c1ccc(N(C)C)cc1 (stereo unspecified)	49	-9	1	17	-5
CCc1nnc(NC(=O)c2ccc(OC)c(S(=O)(=O)N3CCCC3)c2)s1	nt	3	-4	nt	nt
COc1ccccc1NS(=O)(=O)c1ccc(C)c(NC(=O)C2CCCO2)c1 (stereo unspecified)	nt	3	0	nt	nt
COc1ccc(COC(=O)CN2C(=O)NC3(CC(C)CC(C)(C)C3)C2=O)cc1F (stereo unspecified)	nt	8	nt	nt	nt
CCN(CC)CCNc1ccc(CO)c2sc3ccccc3c(=O)c12	64*	-143	-5	31	-4
CS(=O)(=O)c1ccc(S(=O)CC(=O)OCc2ccccc2)c([N+](=O)[O-])c1 (stereo unspecified)	56*	nt	nt	95	30
Cc1cccc(N(C(=O)c2snc(C(N)=O)c2N)C(C)C(=O)NCC2CCCO2)c1 (stereo unspecified)	-6	12	-4	-2	-3
COc1ccc(S(=O)(=O)n2nc(C)c(S(=O)(=O)N3CCOCC3)c2C)cc1OC	-23	nt	6	22	-1
CC1(C)CC(=O)c2cnc(NC(=O)CSC(=S)N3CCCCC3)nc2C1	-2	0	-1	25	2
Cc1nnc2sc(-c3cccc(F)c3)nn2c1=O	4	2	1	4	-3
CC1CCc2nc3ccccc3c(C(=O)OCC(=O)NC3CCS(=O)(=O)C3)c2C1 (stereo unspecified)	15	23	0	6	-2
CCOC(=O)C1CCN(CC(O)COCc2ccc3c(c2)OCO3)CC1 (stereo unspecified)	15	-6	-5	22	-6
O=C(NNC(=S)NC(=O)c1ccco1)c1ccc(F)cc1	-14	-17	-3	-104*	-11
C#CCOCCOCCOCCNc1nc(N2CCN(C(=O)[C@H]([C@@H](C)O)n3cc(CCCCN)nn3)CC2)nc(N2CCN(C(=O)[C@H](CCCCN)n3cc(CCCC)nn3)CC2)n1	nt	32	-3	nt	nt
SMILES	T cruzi inh	UBC13 inh	PP1 inh	AI-2 QS mod	pCIP destab
Cc1cccc(N2CCN(C(=O)CCCCCn3c(=S)[nH]c4ccc(N5CCOCC5)cc4c3=O)CC2)c1C	65*	15	10	28	-3
O=C(NC(NC(=S)Nc1ccccc1Cl)C(Cl)(Cl)Cl)c1cccc(Cl)c1 (stereo unspecified)	60*	-3	15	24	7
Cc1cccc(NC(=S)N/N=C/c2ccc([N+](=O)[O-])s2)c1	52	-92	6	-212*	-31
O=C(Nc1ccccc1-c1nnc(SCc2ccc(Cl)cc2)o1)c1ccccc1	71*	-4	1	19	2
O=c1c2c3c(sc2n(CCN2CCCCC2)c(=O)n1Cc1ccco1)CCCCC3	63*	14	6	0	-3
Clc1cccc(Nc2nc(-c3ccncc3)cs2)c1	66*	10	17*	16	-9
Cc1cccc(NC(=S)N(Cc2ccc(Br)cc2)Cc2ccc(C(=O)O)cc2)c1	5	-8	3	49	6
O=C(Nc1ccc2nc(-c3ccc(Br)o3)[nH]c2c1)c1cccs1	69*	-16	2	3	-3
C=CCn1c(=NC(=O)c2cc(-c3cccs3)nc3ccccc23)sc2cc(S(N)(=O)=O)ccc21	46	26	16*	23	-13
C1=C(c2cc3ccccc3cn2)CCCC1	nt	15	nt	nt	nt
CCCCC1=CC2=C(c3ccco3)C(=O)C(C)(OC(=O)c3ccc(OC)cc3)C(=O)C2=CN1C1CCCCC1 (stereo unspecified)	10	?	3	29	2
COCC(=O)N1CCC(Oc2ccc(C(=O)N3CCCCC3COC)cc2)CC1 (stereo unspecified)	-1	-5	-1	26	5
CCC(C)NC(=O)C1CCN(S(=O)(=O)c2cccc3nonc23)CC1 (stereo unspecified)	-8	4	-1	nt	0
COC(=O)c1ccc(NC(=O)COc2ccc(C3C(C#N)=C(N)Oc4c3ccc3ccccc43)cc2OC)cc1 (stereo unspecified)	14	-12	16*	8	-8
COc1ccc(CN(C)C(=O)c2cccc(S(=O)(=O)N3CCc4ccccc43)c2)c(OC)c1	nt	3	0	nt	nt
Cc1cc(C)c2cc(C#N)c(SCC(=O)Nc3ccc4c(c3)OCO4)nc2c1	1	-7	1	11	-12
CCOC(=O)c1c(NC(=O)/C=C\C(=O)O)sc(C)c1-c1ccccc1	-14	-4	3	1	0
CCCC1(c2ccccc2)NC(=O)N(CC(=O)Nc2ccc3c(c2)OCCO3)C1=O (stereo unspecified)	nt	9	nt	nt	nt
N#C/C(=C/c1ccc(N2CCCCCC2)o1)c1ccc(F)cc1	58*	-124	-1	25	nt
C#CCOCCOCCOCCNc1nc(N2CCN(C(=O)C([C@@H](C)CC)n3cc(C(N)CC(C)C)nn3)CC2)nc(N2CCN(C(=O)[C@H](CCC(=O)O)n3cc(C(N)Cc4ccc(O)cc4)nn3)CC2)n1 (stereo partly specified)	-19	14	4	9	-9
C=CCOc1ccc(C(c2c(C)n(C)n(-c3ccccc3)c2=O)c2c(C)n(C)n(-c3ccccc3)c2=O)cc1	14	-2	0	37	7
COc1ccc(NC(=O)CN2CCC(NC(=O)C3CCCCC3)CC2)cc1	-2	4	4	16	-11
CN(c1ccccc1)P(=O)(N(C)c1ccccc1)N(C)c1ccccc1	66*	5	-1	12	-8
O=C(Nc1ccccc1)C12CC3CC(C1)CC(n1cnc([N+](=O)[O-])n1)(C3)C2	55*	5	1	9	-6
COc1ccc(Cl)cc1NC(=O)c1noc(C)c1[N+](=O)[O-]	-14	6	-2	8	-9
COc1ccc(OC)c(-c2cc(C3CCN(c4cc(Cl)nc(N)n4)CC3)[nH]n2)c1	45	30	6	29	-14
O=C(CCl)Nc1cccc(Oc2ccccc2)c1	56*	1	-4	-6	-25
Cc1ccc(NC(=O)Cn2nnc(C(=O)Nc3ccc(C)c(C)c3)c2N)cc1	8	-15	16*	27	-12
O=C1c2cccc3c([N+](=O)[O-])ccc(c23)C(=O)N1Cc1cccnc1	85*	nt	nt	16	-66

Screens (PubChem)
